The source made the active and inactive calls. The calls are words filed in the database; no cut-off is given here.

The first assay addresses T1, Monoacylglycerol lipase ABHD6 (Homo sapiens, UniProt Q9BV23).
T1 sequence (Q9BV23 whole entry): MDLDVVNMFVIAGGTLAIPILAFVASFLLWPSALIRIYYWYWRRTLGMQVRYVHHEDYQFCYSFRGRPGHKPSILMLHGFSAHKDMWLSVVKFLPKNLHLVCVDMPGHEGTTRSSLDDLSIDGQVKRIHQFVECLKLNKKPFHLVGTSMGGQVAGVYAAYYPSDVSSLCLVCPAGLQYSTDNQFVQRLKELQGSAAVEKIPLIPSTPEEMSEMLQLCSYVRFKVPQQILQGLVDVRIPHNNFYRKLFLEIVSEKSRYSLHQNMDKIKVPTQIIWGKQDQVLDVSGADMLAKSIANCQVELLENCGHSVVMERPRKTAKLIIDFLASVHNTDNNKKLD
The experiment in a line: Inhibition of recombinant human ABHD6 expressed in HEK293 cells by AmplifuTM red dye based fluorescence assay. In kind it is cell-based. Summed up: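 Membranes from transiently transfected HEK293T cells expressing human ABHD6, 40 μg mL-1 final protein. Real-time coupled fluorescence assay with natural substrate 2-AG (25 μM). Glycerol released is detected via glycerol kinase, glycerol-3-phosphate oxidase and HRP (0.2 U mL-1 each), 0.125 mM ATP and 10 μM Amplifu Red. Assay contains 5% DMSO and 0.5% acetonitrile. pIC50 ± SEM.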
As for `O=C(N1CCC=C[C@@H]1COCc1ccccc1)n1cc(-c2ccc(Oc3ccccc3)cc2)nn1`, the IC50 (in general, the midpoint of a concentration-inhibition curve) was 0.00631 µM.

As for `O=C(N1CCC=C[C@@H]1COCc1ccccc1)n1cc(-c2ccc(-c3ccccc3)cc2)nn1`, the IC50 is 0.0126 µM.

For `O=C(N1CCC=C[C@@H]1COCc1ccccc1)n1cc(-c2ccc([N+](=O)[O-])cc2)nn1`, the IC50 was 0.0316 µM.

Consider `O=C(N1CCC=C[C@@H]1COCc1ccccc1)n1cc(-c2ccc(Br)cc2)nn1`, for which the IC50 is 0.0158 µM.

Consider `O=C(N1C[C@@H](O)C=C[C@@H]1COCc1ccccc1)n1cc(-c2ccc(-c3ccccc3)cc2)nn1`, for which the IC50 is 0.01 µM.

For `O=C(N1CCCC[C@@H]1COCc1ccccc1)n1cc(-c2ccc(-c3ccccc3)cc2)nn1`, the IC50 was 0.00316 µM.

For the compound `O=C(N1CCC=C[C@@H]1COCc1ccccc1)n1cc(-c2ccccc2)nn1`, the IC50 is 0.158 µM.

Another assay concerns the target T2, Diacylglycerol lipase-alpha (Mus musculus) (UniProt Q6WQJ1).
T2 sequence (whole entry): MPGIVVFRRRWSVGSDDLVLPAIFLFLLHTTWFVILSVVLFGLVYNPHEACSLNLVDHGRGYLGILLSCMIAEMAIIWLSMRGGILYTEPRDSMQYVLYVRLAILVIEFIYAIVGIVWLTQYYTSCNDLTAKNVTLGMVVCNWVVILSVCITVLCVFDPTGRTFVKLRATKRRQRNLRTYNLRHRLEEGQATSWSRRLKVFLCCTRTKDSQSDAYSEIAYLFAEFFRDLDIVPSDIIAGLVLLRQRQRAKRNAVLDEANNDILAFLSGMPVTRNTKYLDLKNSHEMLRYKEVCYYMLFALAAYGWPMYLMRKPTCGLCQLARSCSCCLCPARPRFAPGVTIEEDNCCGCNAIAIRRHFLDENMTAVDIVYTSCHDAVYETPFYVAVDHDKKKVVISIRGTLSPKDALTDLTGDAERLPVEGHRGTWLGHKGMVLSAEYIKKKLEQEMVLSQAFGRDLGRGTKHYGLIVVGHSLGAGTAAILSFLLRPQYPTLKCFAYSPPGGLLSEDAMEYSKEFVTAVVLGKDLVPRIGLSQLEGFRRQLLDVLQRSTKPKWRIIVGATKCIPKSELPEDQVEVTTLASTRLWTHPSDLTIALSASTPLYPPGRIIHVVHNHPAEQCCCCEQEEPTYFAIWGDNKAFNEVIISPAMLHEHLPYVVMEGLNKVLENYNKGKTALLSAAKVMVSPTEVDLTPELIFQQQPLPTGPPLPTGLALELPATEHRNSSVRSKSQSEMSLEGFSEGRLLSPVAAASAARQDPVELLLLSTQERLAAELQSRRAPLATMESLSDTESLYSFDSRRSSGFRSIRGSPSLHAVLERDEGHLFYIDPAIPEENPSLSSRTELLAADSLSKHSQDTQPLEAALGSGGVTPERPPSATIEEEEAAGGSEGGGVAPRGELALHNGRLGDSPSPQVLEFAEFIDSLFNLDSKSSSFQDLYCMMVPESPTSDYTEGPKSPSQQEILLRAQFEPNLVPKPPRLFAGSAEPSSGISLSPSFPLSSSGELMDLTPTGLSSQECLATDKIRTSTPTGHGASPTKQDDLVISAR
As to the kind of experiment: Inhibition of MB064 labelling of DAGLalpha in mouse brain homogenates at 10 uM pretreated for 30 mins followed by MB064 addition and measured after 20 mins by activity based protein profiling assay relative to control. Type of assay: tissue-based. Summed up:
(§1)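 Mouse brain membrane proteome preincubated 30 min with inhibitor (10 μM), then labelled with MB064 probe (0.25 μM, 20 min). Readout by gel-based competitive ABPP. Band intensities corrected for protein loading per lane from Coomassie staining. Means ± SEM, n = 3.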
With `O=C(N1CCC=C[C@@H]1COCc1ccccc1)n1cc(-c2ccc(Oc3ccccc3)cc2)nn1`, the inhibition (as a rule, the change of the read-out against control, counted positive when it falls) was found to be 93%.

`O=C(N1CCC=C[C@@H]1COCc1ccccc1)n1cc(-c2ccc(-c3ccccc3)cc2)nn1`: the inhibition came out at 94%.

On to `O=C(N1CCC=C[C@@H]1COCc1ccccc1)n1cc(-c2ccc([N+](=O)[O-])cc2)nn1`, for which the inhibition is 95%.

On to `O=C(N1CCC=C[C@@H]1COCc1ccccc1)n1cc(-c2ccc(Br)cc2)nn1`, for which the inhibition was determined as 93%.

Regarding `O=C(N1C[C@@H](O)C=C[C@@H]1COCc1ccccc1)n1cc(-c2ccc(-c3ccccc3)cc2)nn1`, the inhibition amounted to 85%.

In the case of `O=C(N1CCCC[C@@H]1COCc1ccccc1)n1cc(-c2ccc(-c3ccccc3)cc2)nn1`, the inhibition was 96%.

On to `O=C(N1CCC=C[C@@H]1COCc1ccccc1)n1cc(-c2ccccc2)nn1`, for which the inhibition came out at 89%.

A further assay has as its target T3, Monoacylglycerol lipase ABHD6 (Mus musculus) (UniProt Q8R2Y0).
T3 sequence (whole entry): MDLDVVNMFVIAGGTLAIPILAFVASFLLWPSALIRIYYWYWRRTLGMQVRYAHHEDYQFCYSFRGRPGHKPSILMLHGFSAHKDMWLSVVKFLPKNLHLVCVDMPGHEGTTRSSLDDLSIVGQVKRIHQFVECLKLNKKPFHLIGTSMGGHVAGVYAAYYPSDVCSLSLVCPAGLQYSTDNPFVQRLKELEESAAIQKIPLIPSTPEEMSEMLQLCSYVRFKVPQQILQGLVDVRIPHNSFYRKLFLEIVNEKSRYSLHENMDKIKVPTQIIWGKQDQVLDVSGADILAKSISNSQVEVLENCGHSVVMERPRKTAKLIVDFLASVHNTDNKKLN
As to the kind of experiment: Inhibition of MB064 labelling of ABHD6 in mouse brain homogenates at 10 uM pretreated for 30 mins followed by MB064 addition and measured after 20 mins by activity based protein profiling assay relative to control. Type of assay: tissue-based. In outline:
as §1
With `O=C(N1CCC=C[C@@H]1COCc1ccccc1)n1cc(-c2ccc(Oc3ccccc3)cc2)nn1`, the inhibition is 86%.

`O=C(N1CCC=C[C@@H]1COCc1ccccc1)n1cc(-c2ccc(-c3ccccc3)cc2)nn1`: the inhibition was 96%.

Regarding `O=C(N1CCC=C[C@@H]1COCc1ccccc1)n1cc(-c2ccc([N+](=O)[O-])cc2)nn1`, the inhibition stood at 93%.

In the case of `O=C(N1CCC=C[C@@H]1COCc1ccccc1)n1cc(-c2ccc(Br)cc2)nn1`, the inhibition amounted to 94%.

For the compound `O=C(N1C[C@@H](O)C=C[C@@H]1COCc1ccccc1)n1cc(-c2ccc(-c3ccccc3)cc2)nn1`, the inhibition was 95%.

`O=C(N1CCCC[C@@H]1COCc1ccccc1)n1cc(-c2ccc(-c3ccccc3)cc2)nn1`: the inhibition was 96%.

`O=C(N1CCC=C[C@@H]1COCc1ccccc1)n1cc(-c2ccccc2)nn1`: the inhibition was 89%.

In the next assay the target is T4, Triacylglycerol hydrolase DDHD2 (Mus musculus) (UniProt Q80Y98).
T4 sequence (whole entry): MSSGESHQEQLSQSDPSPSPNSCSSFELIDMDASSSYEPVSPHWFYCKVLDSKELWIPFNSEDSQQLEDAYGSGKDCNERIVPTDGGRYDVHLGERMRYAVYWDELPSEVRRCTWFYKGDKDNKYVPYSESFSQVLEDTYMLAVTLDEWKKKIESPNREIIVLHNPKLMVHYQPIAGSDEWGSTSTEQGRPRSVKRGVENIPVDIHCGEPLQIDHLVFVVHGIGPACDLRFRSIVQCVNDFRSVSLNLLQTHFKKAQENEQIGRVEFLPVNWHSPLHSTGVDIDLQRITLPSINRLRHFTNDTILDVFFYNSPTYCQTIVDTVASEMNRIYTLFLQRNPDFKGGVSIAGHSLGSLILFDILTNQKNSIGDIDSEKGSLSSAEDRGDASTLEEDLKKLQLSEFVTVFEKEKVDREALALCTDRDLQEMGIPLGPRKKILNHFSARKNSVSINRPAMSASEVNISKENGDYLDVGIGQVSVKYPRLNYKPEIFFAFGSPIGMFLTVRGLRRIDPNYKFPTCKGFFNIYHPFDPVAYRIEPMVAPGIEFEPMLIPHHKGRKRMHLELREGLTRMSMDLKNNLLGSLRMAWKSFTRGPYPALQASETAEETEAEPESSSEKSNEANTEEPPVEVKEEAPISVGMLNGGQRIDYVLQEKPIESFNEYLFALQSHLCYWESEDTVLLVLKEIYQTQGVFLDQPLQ
As to the kind of experiment: Inhibition of MB064 labelling of DDHD2 in mouse brain homogenates at 10 uM pretreated for 30 mins followed by MB064 addition and measured after 20 mins by activity based protein profiling assay. Type of assay: tissue-based. Summed up: as §1
In the case of `O=C(N1CCC=C[C@@H]1COCc1ccccc1)n1cc(-c2ccc(Oc3ccccc3)cc2)nn1`, the inhibition entry is “Active”.

Regarding `O=C(N1CCC=C[C@@H]1COCc1ccccc1)n1cc(-c2ccc(-c3ccccc3)cc2)nn1`, the inhibition entry is “Active”.

In the case of `O=C(N1CCC=C[C@@H]1COCc1ccccc1)n1cc(-c2ccc([N+](=O)[O-])cc2)nn1`, the inhibition result is “Active”.

Turning to `O=C(N1CCC=C[C@@H]1COCc1ccccc1)n1cc(-c2ccc(Br)cc2)nn1`, the inhibition entry was “Active”.

On to `O=C(N1C[C@@H](O)C=C[C@@H]1COCc1ccccc1)n1cc(-c2ccc(-c3ccccc3)cc2)nn1`, for which the inhibition result is “Active”.

As to `O=C(N1CCCC[C@@H]1COCc1ccccc1)n1cc(-c2ccc(-c3ccccc3)cc2)nn1`, the inhibition entry is “Active”.

For the compound `O=C(N1CCC=C[C@@H]1COCc1ccccc1)n1cc(-c2ccccc2)nn1`, the inhibition result was “Active”.
